Reference: ChEMBL document CHEMBL3739335, “Phosphonooxymethyl Prodrug of Triptolide: Synthesis, Physicochemical Characterization, and Efficacy in Human Colon Adenocarcinoma and Ovarian Cancer Xenografts” (J Med Chem, 2015)
Activity calls are given as the source filed them. The rule behind the calls is not given here.

Columns and labels:
[1] = Chemical stability of the compound in buffer assessed as compound remaining at pH 6 after 4 hrs by HPLC analysis; type: physicochemical; settings: read-out: Stability
[2] = Chemical stability of the compound in buffer assessed as pseudo-first-order rate constant at 70 degC at pH 7.4 by Arrhenius plot analysis; type: physicochemical
[3] = Chemical stability of the compound in buffer assessed as compound remaining at pH 4 after 4 hrs by HPLC analysis; type: physicochemical; settings: read-out: Stability
Mus musculus [4] = test: Toxicity in athymic nude mouse xenografted with human HT-29 cells assessed as mortality at 0.9 mg/kg, ip administered for 2 weeks; type: organism-based; settings: in vivo, 336 h
[5] = Stability of the compound in simulated gastric fluid assessed as compound remaining after 1 hr by HPLC analysis
Mus musculus [6] = test: Toxicity in athymic nude mouse xenografted with human A2780 cells assessed as survival at 0.6 to 0.9 mg/kg, ip administered for 30 days; type: organism-based; settings: in vivo, 720 h
In short: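 Female athymic nude mice, 7–9 weeks old, carried subcutaneous flank A2780 xenografts (2.5 × 10^6 cells in 50% Matrigel). Randomized at 188 mm3 mean tumor volume, 10 per group. Daily intraperitoneal dosing in USP saline (0.2 mL) for 30 days, based on group-mean weight. Survival and clinical signs were monitored.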

[7] = Chemical stability of the compound in buffer assessed as pseudo-first-order rate constant at 60 degC at pH 7.4 by Arrhenius plot analysis; type: physicochemical
[8] = Chemical stability of the compound in buffer assessed as compound remaining at pH 2 after 1 hr by HPLC analysis; type: physicochemical; settings: read-out: Stability
[9] = Chemical stability of the compound in buffer assessed as compound remaining at pH 9 after 2 hrs by HPLC analysis; type: physicochemical; settings: read-out: Stability
[10] = Chemical stability of the compound in buffer assessed as compound remaining at pH 4 after 8 hrs by HPLC analysis; type: physicochemical; settings: read-out: Stability
[11] = Chemical stability of the compound in buffer assessed as compound remaining at pH 7.4 after 24 hrs by HPLC analysis; type: physicochemical; settings: read-out: Stability
[12] = Aqueous solubility of the compound in Tris buffer at pH 7.4 at room temperature by HPLC analysis; type: physicochemical
In short: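 About 5 mg solid was added to Tris buffer pH 7.4 in triplicate to saturation, then sonicated and vortexed. Samples were shaken at 25 °C for 24 h. Excess solid was removed by centrifugation and filtration, and the diluted filtrate was quantified by reverse-phase C18 HPLC with photodiode array detection, using an acetonitrile/10 mM sodium phosphate pH 7 gradient.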

[13] = Stability of the compound in glycine buffer at pH 9.8 after 1 hr in absence of bovine intestinal mucosal alkaline phosphatase; type: physicochemical; settings: pH 9.8, 1 h
In short: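 Conversion in glycine buffer pH 9.8 with alkaline phosphatase from bovine intestinal mucosa; loss of compound and formation of triptolide followed, first-order fit for half-life. Control run in same buffer without enzyme for 1 h.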

[14] = Chemical stability of the compound in buffer assessed as compound remaining at pH 4 after 1 hr by HPLC analysis; type: physicochemical; settings: read-out: Stability
[15] = Chemical stability of the compound in buffer assessed as pseudo-first-order rate constant at 40 degC at pH 7.4 by Arrhenius plot analysis; type: physicochemical
[16] = Chemical stability of the compound in buffer assessed as compound remaining at pH 9 after 1 hr by HPLC analysis; type: physicochemical; settings: read-out: Stability
Mus musculus [17] = test: Toxicity in athymic nude mouse xenografted with human HT-29 cells assessed as weight gain at 0.9 mg/kg, ip administered 14 days measured post last dose; type: organism-based; settings: in vivo, 336 h
In short: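 Female athymic nude mice, 7–9 weeks old, received 1.74 × 10^6 HT-29 cells subcutaneously in the right flank in 50% Matrigel/McCoy's 5A. Randomized at 110 mm3, 10 per group. Intraperitoneal dosing in USP saline (0.2 mL) over a 28-day period on the stated schedule. Body weights were taken twice weekly; clinical signs and survival were recorded.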

[18] = Stability of the compound in simulated gastric fluid assessed as compound remaining after 24 hrs by HPLC analysis
[19] = Stability of the compound in simulated gastric fluid assessed as compound remaining after 8 hrs by HPLC analysis
[20] = Chemical stability of the compound in buffer assessed as compound remaining at pH 4 after 2 hrs by HPLC analysis; type: physicochemical; settings: read-out: Stability
Mus musculus [21] = test: Toxicity in athymic nude mouse xenografted with human HT-29 cells assessed as skin irritation at 0.9 mg/kg, ip administered 14 days measured post last dose; type: organism-based; settings: in vivo, 336 h
HT-29 = test: Antitumor activity against human HT-29 cells xenografted in athymic nude mouse at 0.9 mg/kg, ip qd administered for 2 weeks followed by 3 times per week; type: functional, organism-based
In short: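 Female athymic nude mice, 7–9 weeks, implanted s.c. on right flank with 1.74 × 10^6 HT-29 cells (ATCC, mycoplasma/rodent-pathogen tested) in 50% Matrigel/50% McCoy's 5A; randomized at mean tumor 110 mm3, 10/group. IP dosing in USP saline, 0.2 mL, over a 28-day treatment period. Tumor volume by caliper (L × W2/2) at least twice weekly, tumor weight at necropsy, survival, body weight.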

Mus musculus [22] = test: Toxicity in athymic nude mouse xenografted with human A2780 cells assessed as mortality at 0.6 to 0.9 mg/kg, po administered for 30 days; type: organism-based; settings: in vivo, 720 h
In short: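 Female athymic nude mice, 7–9 weeks old, received 2.5 × 10^6 A2780 cells subcutaneously in the flank in 50% Matrigel/RPMI 1640. Mice were randomized at a mean tumor volume of 188 mm3, 10 per group. Daily oral gavage in USP saline (0.2 mL) for 30 days, dosed on group-mean body weight. Clinical signs, survival and body weights were recorded.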

[23] = Chemical stability of the compound in buffer assessed as compound remaining at pH 4 after 24 hrs by HPLC analysis; type: physicochemical; settings: read-out: Stability
[24] = Chemical stability of the compound in buffer assessed as compound remaining at pH 7.4 after 1 hr by HPLC analysis; type: physicochemical; settings: read-out: Stability
[25] = Chemical stability of the compound in buffer assessed as compound remaining at pH 1 after 24 hrs by HPLC analysis; type: physicochemical; settings: read-out: Stability
[26] = Chemical stability of the compound in buffer assessed as compound remaining at pH 9 after 8 hrs by HPLC analysis; type: physicochemical; settings: read-out: Stability
[27] = Stability of the compound in simulated gastric fluid assessed as compound remaining after 4 hrs by HPLC analysis

SMILES: CC(C)[C@]12O[C@H]1[C@@H]1O[C@]13[C@]1(O[C@H]1C[C@H]1C4=C(CC[C@@]13C)C(=O)OC4)[C@@H]2OCOP(=O)([O-])[O-].[Na+].[Na+] [MINNELIDE]
- remaining at 4 h [1]: 100%
- K [2]: 0.008659 h⁻¹
- remaining at 4 h [3]: 100%
- Activity (Mus musculus [4]): Toxic
- remaining at 1 h [5]: 93%
- Activity (Mus musculus [6]): Non-toxic
- K [7]: 0.002482 h⁻¹
- remaining at 1 h [8]: 98%
- remaining at 2 h [9]: 100%
- remaining at 8 h [10]: 99%
- remaining at 24 h [11]: 100%
- solubility [12]: 61 mg/mL
- Stability [13]: Stable
- remaining at 1 h [14]: 100%
- K [15]: 0.000494 h⁻¹
- remaining at 1 h [16]: 100%
- Activity (Mus musculus [17]): Toxic
- remaining at 24 h [18]: 0%
- remaining at 8 h [19]: 47%
- remaining at 2 h [20]: 100%
- Activity (Mus musculus [21]): Toxic
- Activity (HT-29): Active
- Activity (Mus musculus [22]): Toxic
- remaining at 24 h [23]: 99%
- remaining at 1 h [24]: 100%
- remaining at 24 h [25]: 0%
- remaining at 8 h [26]: 100%
- remaining at 4 h [27]: 71%
